The campaign covered roughly 2,100 compounds. About 75 (4%) were called active.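 Rule for the calls: active = calcium fluorescence trace judged by eye to show a response, as agonist, enhancer of the glutamate response, or inhibitor; inactive = trace judged by eye to show no response.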 For the sample, actives were picked, then their nearest neighbours and some compounds at random.

For the assay, the target named is Metabotropic glutamate receptor 8 (Rattus norvegicus) (UniProt P70579). The experiment in a line: rat mGlu8 modulation via Gqi9 calcium signal, confirmation, counter-screen for GIRK activator project, cell-based, HEK293 rmGlu8, Gqi9 chimera, Fluo-4 calcium (AID 623869). The note with it: HEK293 rmGlu8/Gqi9 calcium flux, Fluo-4 fluorescence; glutamate at EC20 added after compound. A digest of the protocol: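 Material: rat mGlu8 HEK-293 cells with transient Gqi9. Medium: HEPES-buffered HBSS, pH 7.4. Compound: one dose, 20 µM addition solution, 0.2% DMSO. Schedule: compound 4 min before glutamate, then 2 min recording. Technique: Fluo-4 calcium fluorescence sampled at 1 Hz.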
Metabotropic glutamate receptor 8 (Rattus norvegicus), sequence (P70579 whole entry, looked up): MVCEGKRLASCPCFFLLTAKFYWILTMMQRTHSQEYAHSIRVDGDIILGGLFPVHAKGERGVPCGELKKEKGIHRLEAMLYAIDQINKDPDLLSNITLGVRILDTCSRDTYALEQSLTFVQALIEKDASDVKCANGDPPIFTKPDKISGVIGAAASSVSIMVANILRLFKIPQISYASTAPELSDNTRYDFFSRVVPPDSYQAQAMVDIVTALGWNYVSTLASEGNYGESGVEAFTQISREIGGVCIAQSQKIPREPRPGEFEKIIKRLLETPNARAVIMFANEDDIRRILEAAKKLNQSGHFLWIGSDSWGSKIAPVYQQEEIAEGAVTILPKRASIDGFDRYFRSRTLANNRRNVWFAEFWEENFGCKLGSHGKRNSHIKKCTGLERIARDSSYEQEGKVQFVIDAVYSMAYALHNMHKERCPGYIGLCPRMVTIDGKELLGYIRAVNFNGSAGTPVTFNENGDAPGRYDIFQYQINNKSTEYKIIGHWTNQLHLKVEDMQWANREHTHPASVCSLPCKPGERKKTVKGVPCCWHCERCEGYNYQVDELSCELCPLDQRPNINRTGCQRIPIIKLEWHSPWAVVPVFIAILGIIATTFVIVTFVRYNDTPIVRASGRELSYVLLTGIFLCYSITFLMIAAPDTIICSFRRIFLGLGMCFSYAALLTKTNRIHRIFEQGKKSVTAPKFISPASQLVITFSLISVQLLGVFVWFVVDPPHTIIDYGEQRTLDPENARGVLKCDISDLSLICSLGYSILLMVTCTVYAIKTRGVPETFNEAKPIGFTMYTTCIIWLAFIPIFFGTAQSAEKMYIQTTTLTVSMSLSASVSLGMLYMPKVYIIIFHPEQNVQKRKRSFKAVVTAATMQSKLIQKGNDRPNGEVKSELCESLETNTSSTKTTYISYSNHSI
Turning to `O=C(N/N=C\c1ccc(Cl)s1)c1cccs1`, the outcome is “inactive; 0”.

Take `c1csc(CCNc2ncnc3sc4c(c23)CCC4)c1`: the outcome was “inactive; 0”.

For the molecule `Cc1cccc(NC(=S)NC(=O)c2ccco2)n1`, the outcome was “inactive; 0”.

Regarding `O=C(Nc1nnc(-c2ccc(Cl)cc2)o1)c1nc2ccccc2s1`, the outcome was “inactive; 0”.

In the case of `Cc1cccc(C(=O)CC(=O)c2cc(Cl)ccc2O)c1`, the outcome was “inactive; 0”.

For `CCOC(=O)Cc1csc(NC(=S)NC(=O)c2ccccc2Br)n1`, the outcome was “inactive; 0”.

With `C=CCN(CC=C)C(=S)NC(=O)c1ccc([N+](=O)[O-])cc1`, the outcome was “inactive; 0”.

For `C/C(=N\NC(=O)c1ccc(Cl)cc1)c1ccc(Br)s1`, the outcome was “inactive; 0”.

Regarding `S=C(Nc1ccc(Cl)cc1)c1nc2ccccc2[nH]1`, the outcome was “inactive; 0”.

Consider `CC(=O)Nc1ccc(C(=O)CSc2nc3ccc(C)cc3[nH]2)cc1`, for which the outcome is “inactive; 0”.

Take `O=C1CC(C(F)(F)C(F)(F)C(F)(F)F)=Nc2ccccc2N1`: the outcome is “inactive; 0”.

Consider `O=C1OC2(CCCCC2)OC(=O)C1=CNc1nc2ccccc2s1`, for which the outcome is “inactive; 0”.

For `CCc1cc(C(=O)NNC(=S)Nc2cc(C)ccc2C)cs1`, the outcome was “inactive; 0”.

Regarding `Cc1ccc2c(Cl)cc(Cl)c(OCC(=O)NCc3ccco3)c2n1`, the outcome is “inactive; 0”.

In the case of `CCOC(=O)c1ccc(NC(=S)NC(=O)COc2ccccc2)cc1`, the outcome was “inactive; 0”.

Turning to `O=C(Nc1ccc2[nH]c(=S)sc2c1)c1ccccc1`, the outcome was “inactive; 0”.

For the molecule `O=C(Nc1nncs1)c1ccccc1NS(=O)(=O)c1cccs1`, the outcome was “inactive; 0”.

For `CC(C)(C)C(=O)NC(=S)NNC(=O)c1sc2ccccc2c1Cl`, the outcome was “active; 1”.

Turning to `O=C(NNC(=O)c1sccc1-n1cccc1)c1ccc(Cl)cc1`, the outcome was “inactive; 0”.

With `O=C(N/N=C\c1cc(Br)c(Br)o1)c1cncc(Br)c1`, the outcome was “inactive; 0”.

For `CCCn1c(=O)c2ccccc2n2c(SCC(=O)N3CCc4ccccc4C3)nnc12`, the outcome was “inactive; 0”.

For `COCCNC(=O)CCCCCn1c(=S)[nH]c2ccccc2c1=O`, the outcome was “inactive; 0”.

Turning to `O=C(NC(=S)Nc1ccc(N2CCOCC2)c(Cl)c1)c1cncc(Br)c1`, the outcome is “inactive; 0”.

`CCOC(=O)c1ccccc1NC(=O)CSc1nnc(Cc2cccn2C)n1-c1ccc(C)cc1`: the outcome is “inactive; 0”.

As to `O=C(c1cc2nc(-c3ccccc3)cc(-c3ccccc3)n2n1)N1CCN(C(=O)c2ccco2)CC1`, the outcome is “inactive; 0”.

On to `Cn1c(N2CCCC2)nc2c1c(=O)n(Cc1ccc(Cl)cc1)c(=O)n2C`, for which the outcome was “active; 2”.

For the molecule `C=CCNC(=S)Nc1sc2c(c1C(=O)OCC)CC(C)(CC)OC2` (stereo unspecified), the outcome was “inactive; 0”.

On to `CC(C)(C)NC(=O)C(c1ccncc1)N(C(=O)c1csnn1)c1ccccc1` (stereo unspecified), for which the outcome was “active; -1”.

`FC(F)(F)c1cnc(NNC(=S)Nc2ccccc2Cl)c(Cl)c1`: the outcome is “active; 1”.

Consider `COC(=O)c1ccc(NC(=S)NC(=O)c2c(Cl)cnn2C)cc1`, for which the outcome is “inactive; 0”.

For `Cc1ccc(CSc2ncnc3c2cnn3-c2ccc(C)cc2)cc1`, the outcome was “inactive; 0”.

For `CCOc1ccc(-c2nnc(NC(=O)c3ccc(OCC(C)C)c(OC)c3)o2)cc1`, the outcome was “inactive; 0”.

Regarding `CCC1(c2ccc(Cl)cc2)NC(=S)N(c2ccccc2)N1` (stereo unspecified), the outcome is “inactive; 0”.

On to `Cc1sc2ncnc(SCc3ccco3)c2c1C`, for which the outcome was “inactive; 0”.

In the case of `COc1ccc(CNc2nc(-c3cccnc3)nn2C(=O)c2ccco2)cc1`, the outcome was “active; 2”.

Turning to `Cc1ccc(C(=O)N/N=C(/CC(=O)c2cccs2)C(F)(F)F)cc1`, the outcome was “active; -1”.

Consider `Cc1ccc(OCC(=O)NNC(=O)C(=O)NC(C)(C)C)cc1`, for which the outcome was “inactive; 0”.

Regarding `O=C(NC(=S)Nc1nc2c(s1)CCCC2)c1ccccc1`, the outcome is “inactive; 0”.

Take `CC(c1ccc(Cl)cc1)n1c(-c2ccc3ccccc3n2)n[nH]c1=S` (stereo unspecified): the outcome was “inactive; 0”.

As to `Cc1ccccc1C(=O)NC(=S)Nc1ccc(Oc2ccc(Cl)cc2)cc1`, the outcome is “inactive; 4”.

As to `Cc1ccc(C)c(NC(=S)NNC(=O)c2csc3c2CCC(C)C3)c1` (stereo unspecified), the outcome was “inactive; 0”.

Consider `COc1ccc2nc(/N=C/c3c(C)[nH]n(-c4ccc(C)cc4)c3=O)sc2c1`, for which the outcome was “inactive; 0”.

Regarding `O=C(C1CCN(S(=O)(=O)c2cccc3cccnc23)CC1)N1CC=C(c2ccccc2)CC1`, the outcome was “inactive; 0”.

As to `O=C(N/N=C(\c1ccccc1)c1cccnc1)C(O)(c1ccccc1)c1ccccc1`, the outcome is “inactive; 0”.

Consider `Cc1cc(NC(=O)Nc2ccccc2)n(-c2ccccc2)n1`, for which the outcome is “inactive; 0”.

For `O=C(Nc1nnc(-c2ccccc2Cl)o1)c1ccc(S(=O)(=O)N2CCCCCC2)cc1`, the outcome was “inactive; 3”.

Take `COc1ccc(N2CCN(c3nc4c(c(=O)n(C)c(=O)n4C)n3Cc3ccccc3)CC2)cc1`: the outcome was “inactive; 0”.

Take `CCc1c(C)c(C#N)c2nc3ccccc3n2c1NCc1ccco1`: the outcome is “inactive; 0”.

With `Cc1cccc(N=C2NC(=O)/C(=C/C=C/c3ccco3)S2)c1C`, the outcome is “inactive; 0”.

On to `O=C1c2ccccc2NC(c2ccc(-c3ccc(Br)cc3)o2)N1O` (stereo unspecified), for which the outcome is “inactive; 0”.

On to `Cc1cccc(C(=O)NC(=S)NNC(=O)c2ccccc2Cl)c1`, for which the outcome is “active; 1”.

Regarding `COC(=O)CSc1nc2ncccc2[nH]1`, the outcome was “inactive; 0”.

Regarding `CCOC(=O)C1=C(C)Nc2nnnn2C1c1ccccc1Cl` (stereo unspecified), the outcome is “inactive; 0”.

Take `COc1cccc(-n2c(SCC(=O)NCCC3=CCCCC3)nc3n[nH]c(C)c3c2=N)c1`: the outcome is “inactive; 0”.

With `Cc1ccc2c(c1)NC(=O)CC(c1ccccc1)=N2`, the outcome was “active; 2”.

`O=C(NC(Nc1nc2ccc([N+](=O)[O-])cc2s1)(C(F)(F)F)C(F)(F)F)c1ccccc1`: the outcome is “inactive; 4”.

`COC(=O)C1=NN(C(=O)c2ccc(Cl)cc2)C(O)(c2ccccc2)C1` (stereo unspecified): the outcome was “inactive; 4”.

Turning to `O=C(NC(=S)N1CCN(c2ccc([N+](=O)[O-])cc2)CC1)c1ccc(F)cc1`, the outcome was “inactive; 0”.

On to `Cc1onc(-c2ccccc2)c1C(=O)NC(=S)Nc1sc2c(c1C#N)CCCC2`, for which the outcome is “inactive; 0”.

On to `CCCCN(CCCC)C(=S)NC(=O)C(C)(C)C`, for which the outcome is “inactive; 0”.

`CC(Nc1ccc(Br)cn1)c1cc(Cl)ccc1O` (stereo unspecified): the outcome was “inactive; 0”.

`COc1ccc(C2=Nn3c(nnc3C3CCCCC3)SC2)cc1OC`: the outcome was “active; 2”.

Take `CCn1c(O)c(N=NC(=O)CNc2cccc(C)c2)c2ccccc21`: the outcome was “inactive; 0”.

`CC(C)c1nc(N2CCOCC2)c(C#N)c2c1CCCC2`: the outcome was “inactive; 0”.

For the molecule `CCn1nc(C(=O)OCC(=O)N2CCc3ccccc32)c2ccccc2c1=O`, the outcome was “inactive; 0”.

For `CC(C)NC(=S)NC(=O)c1ccc(Cl)cc1Cl`, the outcome is “inactive; 0”.

Take `Cc1cc([N+](=O)[O-])ccc1-c1ccc(C2Nc3ccccc3C(=O)N2O)o1` (stereo unspecified): the outcome was “active; 2”.

For the molecule `O=S(=O)(Nc1nc(-c2sccc2Cl)cs1)c1cc(Cl)ccc1Cl`, the outcome was “active; -1”.

Regarding `Cc1ccc(C(=O)NNC(=S)NC(=O)c2ccc(Cl)cc2Cl)cc1`, the outcome was “inactive; 4”.

As to `CCOC(=O)Cc1csc(NC(=S)NC(=O)c2ccccc2C)n1`, the outcome is “inactive; 0”.

As for `O=C(NN=C(Cc1ccccc1)Cc1ccccc1)c1ccc(F)cc1`, the outcome was “inactive; 0”.

Regarding `O=C(NNc1nc2ccccc2nc1C(F)(F)F)c1ccccc1`, the outcome is “inactive; 0”.

As to `Cc1ccc(C(=O)NNC(=S)NC(=O)COc2ccccc2)cc1`, the outcome was “active; 1”.

In the case of `COc1ccc(NC(=S)Nc2ccc(OCc3ccccc3)cc2)cc1OC`, the outcome was “inactive; 0”.

Take `O=C(NC(=S)Nc1ccc(N2CCCCC2)cc1)c1ccco1`: the outcome is “inactive; 0”.

As for `CC(=O)Nc1ccc(SCC(=O)c2cc(C)n(-c3ccccc3F)c2C)cc1`, the outcome was “active; 2”.

`COC(=O)c1c(NS(=O)(=O)c2cccs2)sc2c1CCCC2`: the outcome is “inactive; 0”.

As for `Cc1cccc(NC(=S)NNC(=O)c2sccc2C)c1`, the outcome is “inactive; 0”.

As to `CCOC(=O)c1ccc(NC(=S)NC2CCCC2)cc1`, the outcome is “inactive; 4”.

For the molecule `FC(F)(F)Oc1ccc(NC(=S)NCc2ccccc2)cc1`, the outcome was “inactive; 4”.

For `O=C(N/C(=N\O)c1ccccc1)Nc1ccc(Cl)cc1`, the outcome was “active; 2”.

In the case of `CCCCn1c(=S)[nH]c2c(oc3ccc(Cl)cc32)c1=O`, the outcome is “inactive; 0”.

Turning to `O=C(c1ccco1)N1CCN(C(=O)c2cnn3c2NC(c2cccs2)CC3C(F)(F)F)CC1` (stereo unspecified), the outcome is “inactive; 0”.

Regarding `Cc1sc2nc(C(C)C)nc(SCC(=O)N3c4ccccc4CC3C)c2c1C` (stereo unspecified), the outcome is “inactive; 0”.

Regarding `Brc1ccccc1C1=Nn2c(nnc2-c2ccccc2)SC1`, the outcome was “inactive; 0”.

Consider `O=C(COc1ccccc1)NC(=S)Nc1cccc([N+](=O)[O-])c1`, for which the outcome is “inactive; 0”.

With `Cc1ccc2nc(-c3ccc(O)cc3)c(Nc3ccc4c(c3)OCCO4)n2c1`, the outcome is “inactive; -1”.

In the case of `Cc1cccc(OCC(=O)Nc2ccccc2N2CCN(C(=O)C(C)C)CC2)c1C`, the outcome was “inactive; 0”.

As to `C=CCN(CC=C)C(=S)NC(=O)/C=C/c1ccc(C)cc1`, the outcome is “inactive; 0”.

For `COC(=O)CSC1=NS(=O)(=O)c2ccccc21`, the outcome is “active; -1”.

In the case of `FC(F)(F)c1cnc(NNC(=S)Nc2ccc(Cl)cc2)c(Cl)c1`, the outcome was “inactive; 4”.

Consider `Cc1ccc(N=C2CCCN2Cc2ccccc2)c(C#N)c1`, for which the outcome is “inactive; 0”.

As for `O=c1c2cc(Cl)ccc2[nH]c(=S)n1Cc1ccco1`, the outcome was “inactive; 0”.

In the case of `O=C(NC(=S)N1CCN(c2ccc(Cl)cc2[N+](=O)[O-])CC1)c1cccs1`, the outcome is “inactive; 0”.

Consider `COc1ccccc1C(=O)NNC(=S)NC(=O)c1sc2ccccc2c1Cl`, for which the outcome is “active; 1”.

As for `CCC(C)(C)NC(=O)C(c1ccc(F)cc1)N(Cc1ccco1)C(=O)c1cnccn1` (stereo unspecified), the outcome was “inactive; 0”.

Regarding `S=c1[nH]nc(-c2cc3c(s2)-c2ccccc2CC3)o1`, the outcome was “active; -1”.

As for `CCN(CC)C(=O)CSc1nc2ccccc2c(=O)n1-c1ccccc1OC`, the outcome is “inactive; 0”.

Take `O=C(NC(=S)N1CCc2ccccc21)c1ccccc1Br`: the outcome is “inactive; 0”.

As to `CC(=O)c1cccc(NC(=S)NC(=O)c2cccc(C)c2)c1`, the outcome was “inactive; 0”.

Regarding `O=C(COc1ccccc1Cl)NC(=S)N1CCc2ccccc21`, the outcome was “inactive; 0”.

Regarding `Cc1cccc(C(=O)NC(=S)NNC(=O)c2ccc(Cl)cc2)c1`, the outcome was “active; 1”.

In the case of `COc1ccc(C(=O)NC(=S)NNC(=O)CCc2ccccc2)cc1`, the outcome was “active; 1”.

Consider `CCCCOC(=O)c1ccc(NC(=S)NC(=O)c2c(Cl)cnn2CC)cc1`, for which the outcome is “inactive; 0”.

Consider `CCNC(=S)Nc1scc(-c2ccccc2)c1C(=O)OCC`, for which the outcome was “inactive; 0”.

Take `C=CCn1c(=S)[nH]c2ccc(Br)cc2c1=O`: the outcome was “inactive; 0”.

Take `CC1Cc2ccccc2N1C(=S)NC(=O)c1ccc(Cl)cc1Cl` (stereo unspecified): the outcome was “inactive; 0”.

Consider `c1ccc(Cc2nnc(-c3ccccc3)o2)cc1`, for which the outcome is “active; -1”.

For the molecule `C/C(=N\NC(=O)c1ccccc1O)c1ccc(Br)s1`, the outcome is “inactive; 0”.

For the molecule `COC(=O)c1ccc(CSc2ccc3nnc(-c4ccccc4)n3n2)o1`, the outcome was “active; 2”.

With `CCC(C)n1c(=S)[nH]c2c(sc3ccc([N+](=O)[O-])cc32)c1=O` (stereo unspecified), the outcome was “inactive; 4”.

Values taken from PubChem BioAssay AID623869 (Vanderbilt High Throughput Screening Facility, 2012).
